Test results as given in ChEMBL document CHEMBL1123156 (J Med Chem, 1986).

Experiments:
[1] = target: T1, Aromatase (Homo sapiens, UniProt P11511)
T1 sequence (P11511 whole entry): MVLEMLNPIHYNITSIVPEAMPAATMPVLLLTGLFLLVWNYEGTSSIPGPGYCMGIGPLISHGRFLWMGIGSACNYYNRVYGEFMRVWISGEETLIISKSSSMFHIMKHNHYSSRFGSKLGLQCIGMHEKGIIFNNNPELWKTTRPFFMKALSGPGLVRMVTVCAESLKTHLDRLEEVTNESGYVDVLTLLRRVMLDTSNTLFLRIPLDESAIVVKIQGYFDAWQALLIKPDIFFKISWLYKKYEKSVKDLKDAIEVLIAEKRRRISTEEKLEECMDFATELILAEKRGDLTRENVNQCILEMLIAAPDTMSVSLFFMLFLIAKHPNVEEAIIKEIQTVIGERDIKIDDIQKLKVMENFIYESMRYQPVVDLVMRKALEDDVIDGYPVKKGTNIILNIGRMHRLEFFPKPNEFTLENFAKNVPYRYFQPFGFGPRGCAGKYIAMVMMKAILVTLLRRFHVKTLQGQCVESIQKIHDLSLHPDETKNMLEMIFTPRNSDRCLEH

[2] = target: T2, Cholesterol side-chain cleavage enzyme, mitochondrial (cytochrome P450scc) (Bos taurus, UniProt P00189); assay: Inhibition of Bovine adrenal cholesterol side chain cleavage cytochrome P450 at 50 ug/mL; conditions: cattle
T2 sequence (P00189 whole entry): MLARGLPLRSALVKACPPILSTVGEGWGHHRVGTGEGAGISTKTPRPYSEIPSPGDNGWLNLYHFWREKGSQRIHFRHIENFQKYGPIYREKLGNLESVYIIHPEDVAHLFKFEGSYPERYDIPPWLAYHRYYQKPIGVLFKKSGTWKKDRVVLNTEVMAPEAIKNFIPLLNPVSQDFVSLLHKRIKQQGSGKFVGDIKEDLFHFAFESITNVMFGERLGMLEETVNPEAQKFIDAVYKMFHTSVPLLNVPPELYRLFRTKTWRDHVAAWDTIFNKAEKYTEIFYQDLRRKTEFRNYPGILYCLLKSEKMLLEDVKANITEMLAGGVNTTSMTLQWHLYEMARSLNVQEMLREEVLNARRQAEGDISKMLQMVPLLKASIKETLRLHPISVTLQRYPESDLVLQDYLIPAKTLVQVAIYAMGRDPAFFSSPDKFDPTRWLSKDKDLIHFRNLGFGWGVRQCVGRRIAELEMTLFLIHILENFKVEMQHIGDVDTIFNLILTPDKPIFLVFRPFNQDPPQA
Method in brief: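 Bovine adrenal CSCC enzyme (cholesterol to pregnenolone) preparation. Inhibitor at 50 μg/mL, the highest concentration tested. Result is percent inhibition relative to uninhibited control, as the mean of two determinations (variability <10%).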

[3] = target: T1, Aromatase; remark: listed apart in the source
[4] = target: T1, Aromatase; remark: listed apart in the source
[5] = target: T1, Aromatase; assay: Inhibition of Cytochrome P450 19A1 at 20 ug/mL
Method in brief: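 Human placental aromatase preparation. Inhibitor at 20 μg/mL. Result is percent inhibition of androgen aromatization relative to control.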

Row | Structure (SMILES) | IC50 [1] | inhibition at 50 ug/mL [2] | IC50 [3] | Ki [4] | inhibition at 20 µg/mL [5]
1 | Nc1ccc(C2CC(=O)NC2=O)cc1 (stereo not given) | 20 µM | 30% | 10.2 µM |  | 
2 | CC1(c2ccc(N)cc2)CC(=O)NC1=O (stereo not given) | 12.5 µM | 0% | 10 µM | 0.8 µM | 
3 | CCC1(c2ccc(N)cc2)CC(=O)N(C)C1=O (stereo not given) |  | 0% |  |  | 
4 | CCC1(c2ccc(N)cc2)CC(=O)NC1=O (stereo not given) | 13.5 µM | 38% | 8.4 µM | 1 µM | 
5 | CN1C(=O)CC(C)(c2ccc(N)cc2)C1=O (stereo not given) | 15.7 µM | 30% | 10 µM | 1.75 µM | 
6 | NC(=O)CCc1ccc([N+](=O)[O-])cc1 |  | 28% |  |  | 8%
7 | NC(=O)CCc1ccc(N)cc1 |  | 19% |  |  | 38%
8 | CN1C(=O)CC(c2ccc(N)cc2)C1=O (stereo not given) | 16.6 µM | 30% | 10 µM | 1.75 µM | 
9 | CCC1(c2ccc(N)cc2)CCC(=O)NC1=O (stereo not given) [AMINOGLUTETHIMIDE] |  | 83% |  |  | 
